Assay results: ChEMBL document CHEMBL1141576, “Design of new potent and selective secretory phospholipase A2 inhibitors. Part 5: synthesis and biological activity of 1-alkyl-4-[4,5-dihydro-1,2,4-[4H]-oxadiazol-5-one-3-ylmethylbenz-4'-yl(oyl)] piperazines” (Bioorg Med Chem, 2008)

Columns and labels:
[1] = target: Phospholipase A2, major isoenzyme (Sus scrofa, UniProt P00592); assay: Inhibition of pig pancreatic PLA2 by fluorometric assay
Summary of the method: (§1)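 Fluorimetric PLA2 assay after Radvanyi et al. Enzymes were secretory human recombinant group II PLA2 and secretory porcine pancreatic group I PLA2. Concentration of the fluorescent substrate determined by UV spectrometry in a quartz cell. Values reported as IC50.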

[2] = Lipophilicity, log P of the compound; format: physicochemical; conditions: octanol/water
Summary of the method: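 logP of the free base calculated with Rekker's hydrophobic fragmental constants method.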

[3] = target: T1, Phospholipase A2, membrane associated (Homo sapiens, UniProt P14555); assay: Inhibition of human recombinant PLA2 by fluorometric assay; summary of the method: as §1
T1 sequence (P14555 whole entry): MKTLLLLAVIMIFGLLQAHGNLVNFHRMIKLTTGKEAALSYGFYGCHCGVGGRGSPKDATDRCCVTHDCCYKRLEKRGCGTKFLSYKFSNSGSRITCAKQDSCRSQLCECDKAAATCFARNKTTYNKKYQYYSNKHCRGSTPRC

Rattus norvegicus [4] = assay: Inhibition of carrageenan-induced hind paw edema in rat assessed as decrease in paw volume at 10 mg/kg, po after 5 hrs; format: functional; design: scale not given: the % may be the effect or the level left
Summary of the method: (§2)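 Rats. Compound given ip or orally 1 h before carrageenan injection into the hind leg; doses 5, 10 and 20 mg/kg. Indomethacin used as positive control. Edema volume measured at 0, 3 and 5 h after carrageenan.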

Mus musculus [5] = assay: Antiinflammatory activity against croton oil-induced ear edema in mouse at 1 mg/ear; format: functional
Summary of the method: (§3)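 Mice, anaesthetized. Test compound applied locally to inner surface of ear (or given per os); 1 h later croton oil applied to the ear to induce edema. 5 h after croton oil, edematous tissue punched out with a gimlet and compared with tissue from a control site to calculate percent inhibition. Results reported as mean of the animals tested, with number of experiments.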

Rattus norvegicus [6] = assay: Inhibition of carrageenan-induced hind paw edema in rat assessed as decrease in paw volume at 10 mg/kg; format: functional; design: scale not given: the % may be the effect or the level left; summary of the method: as §2
Mus musculus [7] = assay: Antiinflammatory activity against croton oil-induced ear edema in mouse at 0.5 mg/ear; format: functional; summary of the method: as §3

Phospholipase A2, major isoenzyme, sequence (P00592 whole entry): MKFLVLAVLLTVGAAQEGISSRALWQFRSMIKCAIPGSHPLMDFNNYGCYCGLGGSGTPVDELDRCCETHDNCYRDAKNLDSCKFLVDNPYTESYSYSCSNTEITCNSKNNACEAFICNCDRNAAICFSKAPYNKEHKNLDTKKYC

| Compound | IC50 [1] | logP ([2]; read-out: LogP) | IC50 [3] | Activity (Rattus norvegicus [4]) | Activity (Mus musculus [5]) | Activity (Rattus norvegicus [6]) | logP [2] | Activity (Mus musculus [7]) |
| --- | --- | --- | --- | --- | --- | --- | --- | --- |
| CCCCCCCCCCCCCCOc1ccc(Cc2noc(=O)[nH]2)cc1 | > 100 µM |  |  |  |  |  |  |  |
| CCCCCCCCCCCCCCN1CCN(C(=O)c2ccc(CCc3nc(=O)o[nH]3)cc2)CC1 | > 100 µM | 6.3 | 18.7 µM |  |  |  |  |  |
| CCCCCCCCCCCCCCCCN1CCN(c2ccc(Cc3noc(=O)[nH]3)cc2)CC1 | > 100 µM | 6.98 | 3.5 µM |  |  |  |  |  |
| CCCCCCCCCCCCCCCCCCN1CCN(c2ccc(Cc3noc(=O)[nH]3)cc2)CC1 | > 100 µM | 8.02 |  |  |  |  |  |  |
| CCCCCCCCCCCCCCCCCCN1CCN(C(=O)c2ccc(-c3noc(=O)[nH]3)cc2)CC1 | > 100 µM | 7.56 | 1.1 µM |  |  |  |  |  |
| CCCCCCCCCCCCCCN1CCN(C(=O)c2ccc(CCCc3noc(=O)[nH]3)cc2)CC1 | > 100 µM | 6.81 | 5.3 µM |  |  |  |  |  |
| CCCCCCCCCCCCCCCCCCN1CCN(Cc2ccc(-c3noc(=O)[nH]3)cc2)CC1 | > 100 µM | 7.37 | 5.08 µM |  |  |  |  |  |
| CCCCCCCCCCCCCCCCCCN1CCN(C(=O)c2ccc(Cc3noc(=O)[nH]3)cc2)CC1 | > 100 µM | 7.86 | 0.8 µM |  |  |  |  |  |
| CCCCCCCCCCCCCCCCN1CCN(Cc2ccc(-c3noc(=O)[nH]3)cc2)CC1 | > 100 µM | 6.34 | > 100 µM |  |  |  |  |  |
| CCCCCCCCCCCCCCCCCCCCN1CCN(C(=O)c2ccc(Cc3noc(=O)[nH]3)cc2)CC1 | > 100 µM | 8.89 | 0.1 µM |  |  |  |  |  |
| CCCCCCCCCCCCCCN1CCN(C(=O)c2ccc(Cc3noc(=O)[nH]3)cc2)CC1 | > 100 µM | 5.78 | 9 µM | 65% | 47.83% |  |  |  |
| CCCCCCCCCCCCCCN1CCN(Cc2ccc(-c3nc(=O)o[nH]3)cc2)CC1 | > 100 µM | 5.3 | > 100 µM |  |  |  |  |  |
| CCCCCCCCCCCCCCCCN1CCN(C(=O)c2ccc(-c3nc(=O)o[nH]3)cc2)CC1 | > 100 µM | 6.53 | > 100 µM |  |  |  |  |  |
| CCCCCCCCCCCCCCN1CCN(C(=O)c2ccc(-c3nc(=O)o[nH]3)cc2)CC1 | > 100 µM | 5.48 | > 100 µM |  |  |  |  |  |
| CCCCCCCCCCCCCCN1CCN(Cc2ccc(Cc3noc(=O)[nH]3)cc2)CC1 | > 100 µM | 5.59 | > 10 µM |  | 51.45% | 79% |  |  |
| CCCCCCCCCCCCCCCCN1CCN(Cc2ccc(Cc3noc(=O)[nH]3)cc2)CC1 | > 100 µM | 6.63 | 10 µM |  |  |  |  |  |
| CCCCCCCCCCCCCCN1CCN(c2ccc(Cc3nc(=O)o[nH]3)cc2)CC1 | > 100 µM | 5.95 | 4.5 µM |  |  |  |  |  |
| CCCCCCCCCCCCCCCCCCCCCCN1CCN(C(=O)c2ccc(Cc3noc(=O)[nH]3)cc2)CC1 | > 100 µM |  | 0.1 µM |  |  |  | 9.932 |  |
| CCCCCCCCCCCCCCCCN1CCN(C(=O)c2ccc(Cc3nc(=O)o[nH]3)cc2)CC1 | > 100 µM | 6.81 | 4 µM |  |  |  |  |  |
| CCCCCCCCCCCCCCCCCCN1CCN(Cc2ccc(Cc3nc(=O)o[nH]3)cc2)CC1 | > 100 µM | 7.67 | 2.2 µM |  |  |  |  |  |
| COc1ccc2c(c1)c(CC(=O)O)c(C)n2C(=O)c1ccc(Cl)cc1 [INDOMETHACIN] |  |  |  | 16% |  | 73% |  | 43.11% |
